27 compounds from PubChem BioAssay AID624016 (Broad Institute, 2012) can be followed below.

The source made the active and inactive calls.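 The calls were made as follows: active = fitted curve reaching 35% inhibition at both 405 and 600 nm absorbance, in duplicate, within twice the top valid dose; inactive = the rest, including signal rising instead of falling.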

Assay [1] can be described thus: bacterial growth inhibition with EDDHA chelator – absorbance 405 nm, dry powder, set 4, dose response (AID 624016). To be noted: P. aeruginosa + EDDHA, pyoverdine absorbance 405 nm, 24-30 h. The procedure, abridged:
(§1)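 Assay system – Pseudomonas aeruginosa strain ATCC 15692, whole bacterial cells · Amount – final OD600 0.0000005 · Dosing – 3-fold compound dilution series prepared from 10 mM stock · Buffer or medium – succinate M9 medium, pH 7.0, with 2 µM EDDHA iron chelator (final) · Schedule – 24-30 h exposure at 37 °C · Detection – absorbance at 405 nm reflecting pyoverdine production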

The subject of assay [2] is P. aeruginosa + EDDHA, pyoverdine absorbance 405 nm, 24-30 h. The description is as above. The procedure, abridged: as §1

As to `CCCC(C#N)c1ccc(Cl)cc1` (configuration not stated), the activity change, negative = inhibition in assay [1] (at 50 µM (top of the series)) is -8.71% (inactive).

In the case of `CCCCC(C#N)c1ccccc1OC(F)(F)F` (configuration not stated), the activity change, negative = inhibition in assay [1] (at 50 µM (top of the series)) is -2.91% (inactive).

Consider `CCCCC(C#N)c1ccc(F)cc1` (configuration not stated), for which the activity change, negative = inhibition in assay [1] (at 50 µM (top of the series)) was -0.303% (inactive).

With `N#Cc1ccc(C(C#N)c2ccc(Cl)cc2Cl)nc1` (configuration not stated), in assay [1] (at 50 µM (top of the series)), the activity change, negative = inhibition is -0.009% (inactive).

In the case of `N#CC(c1ccc(Cl)cc1)c1ccc(C(F)(F)F)c(Cl)n1` (configuration not stated), in assay [1] (at 50 µM (top of the series)), the activity change, negative = inhibition is 20.6% (inactive).

With `N#CC(c1ccc(C(F)(F)F)cc1)c1ccc(C(F)(F)F)c(Cl)n1` (configuration not stated), the activity change, negative = inhibition in assay [1] (at 50 µM (top of the series)) is 2.24% (inactive).

For `N#CC(c1ccc(Cl)cc1Cl)c1ncccc1Cl` (configuration not stated), in assay [1] (at 50 µM (top of the series)), the activity change, negative = inhibition was 1.29% (inactive).

Turning to `CCCCC(C#N)c1ccc(Cl)cc1Cl` (configuration not stated), in assay [1] (at 50 µM (top of the series)), the activity change, negative = inhibition was -5.19% (inactive).

Consider `Cc1ccc(C(C#N)c2ccccc2OC(F)(F)F)nc1C#N` (configuration not stated), for which, in assay [1] (at 16 µM (top of the series)), the activity change, negative = inhibition is -24.9% (inactive).

Regarding `N#CC(c1cccc(C(F)(F)F)n1)c1ccc(Cl)cc1F` (configuration not stated), the AC35 in assay [2] was 15 µM.

In the case of `N#CC(c1ccc(Cl)cc1)c1ccc(C(F)(F)F)cn1` (configuration not stated), the activity change, negative = inhibition in assay [1] (at 50 µM (top of the series)) was 3.24% (inactive).

With `CC(C#N)(c1ccc(Cl)cc1)c1ccc(C(F)(F)F)cn1` (configuration not stated), the activity change, negative = inhibition in assay [1] (at 50 µM (top of the series)) was -4.71% (inactive).

As for `N#CC(c1ccc(Cl)cc1)c1cccc(C(F)(F)F)n1` (configuration not stated), the AC35 in assay [2] was 8.64 µM.

On to `N#CC(c1ccc(C(F)(F)F)c(Cl)n1)c1ccccc1OC(F)(F)F` (configuration not stated), for which, in assay [1] (at 50 µM (top of the series)), the activity change, negative = inhibition was -6.71% (inactive).

For the compound `CCCCC(C#N)c1ccc(C(F)(F)F)cc1` (configuration not stated), the activity change, negative = inhibition in assay [1] (at 50 µM (top of the series)) is -3.25% (inactive).

With `N#CC(c1ccc(Cl)cc1)c1ncccc1Cl` (configuration not stated), in assay [2], the AC35 is 10.7 µM.

`CCCCC(C#N)c1ccc(Cl)cc1F` (configuration not stated): the activity change, negative = inhibition in assay [1] (at 50 µM (top of the series)) is 5.25% (inactive).

For the compound `CC(C)CC(C#N)c1ccc(Cl)cc1` (configuration not stated), the activity change, negative = inhibition in assay [1] (at 50 µM (top of the series)) was -16.3% (inactive).

For `N#CC(c1ccc(C(F)(F)F)cc1)c1cccc(C(F)(F)F)n1` (configuration not stated), the AC35 in assay [2] is > 50 µM (inactive).

In the case of `N#CC(c1ccc(F)cc1)c1ccc(C(F)(F)F)c(Cl)n1` (configuration not stated), in assay [1] (at 50 µM (top of the series)), the activity change, negative = inhibition is -4.12% (inactive).

Take `CCCCC(C#N)c1ccc(Cl)cc1` (configuration not stated): in assay [1] (at 50 µM (top of the series)), the activity change, negative = inhibition was -0.817% (inactive).

On to `N#Cc1cccc(C(C#N)c2ccc(Cl)cc2F)n1` (configuration not stated), for which, in assay [1] (at 50 µM (top of the series)), the activity change, negative = inhibition was -15.5% (inactive).

As for `N#CC(c1ccc(F)cc1)c1cccc(C(F)(F)F)n1` (configuration not stated), the AC35 in assay [2] is 28.9 µM.

Take `N#CC(c1cccc(C(F)(F)F)n1)c1ccccc1OC(F)(F)F` (configuration not stated): the activity change, negative = inhibition in assay [1] (at 50 µM (top of the series)) was -7.92% (inactive).

Regarding `N#CC(c1ccc(C(F)(F)F)cc1)c1cccc(Cl)n1` (configuration not stated), the activity change, negative = inhibition in assay [1] (at 50 µM (top of the series)) is -4.32% (inactive).

Consider `N#CC(c1cccc(Cl)n1)c1ccc(Cl)cc1F` (configuration not stated), for which, in assay [2], the AC35 is 22.3 µM.

On to `N#CC(c1ccc(C(F)(F)F)c(Cl)n1)c1ccc(Cl)cc1Cl` (configuration not stated), for which the activity change, negative = inhibition in assay [1] (at 50 µM (top of the series)) was 15.9% (inactive).
